Laboratory results from the RNAGym collection of RNA variant scans (doi:10.1126/science.aae0568).
Variants at the floor of the assay were thinned out.

B1: tRNA (parent)
chain: GUUCCGUUGGCGUAAUGGUAACGCGUCUCCCUCCUAAGGAGAAGACUGCGGGUUCGAGUCCCGUACGGAACG

Variants of: B1
Test: yeast fitness relative to wild type (ratio to wild type); higher = fitter; tRNA-Arg(CCU), competitive growth, 37 C, YPD
How it was run: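 Amplicons of the tRNA-Arg(CCU) gene were sequenced, 100-nucleotide paired-end, from the start population and from each end population of a pooled yeast competition. The competition, in six parallel replicates, lasted 24 hours in YPD at 37°C. Fitness relative to wild type was calculated from changes in genotype frequencies. Genotypes had to have ≥ 100 starting reads, and estimates < 0.5 were set to 0.5.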

Going from A36G C49U A70C to A36C C55U G68C A70G, the yeast fitness falls from 0.663 to ≤ 0.5.

Going from A36U C62G to A36G G56A, the yeast fitness rises from 0.623 to 1.01.

First: A36G G56C
Second: A36G C60A A70G
The yeast fitness of the first is higher: 0.686 for the first, ≤ 0.5 for the second.

First: A36G U59C
Second: A36G A65U G67A
The yeast fitness of the first is higher: 1.18 for the first, 0.502 for the second.

Going from A36G C61U C66U to A36G A57C, the yeast fitness rises from 0.543 to 0.645.

First: A36G A57U
Second: A36G A42C G67C A69C
The yeast fitness of the first is higher: 0.859 for the first, 0.559 for the second.

Going from A36G G39A to A36G G39C, the yeast fitness falls from 0.954 to 0.787.

Compared with A36G C61A, A36G C61U is higher in yeast fitness: 0.766 for the first, 0.891 for the second.

Going from A36G G38C to A36C A57C G68A, the yeast fitness falls from 0.719 to 0.541.

A36G C55A C60U and A36C U59C A65G cannot be ordered by yeast fitness: ≤ 0.5 for the first, ≤ 0.5 for the second.

A36G A37U A42U A70G and A36U A37C A70G cannot be ordered by yeast fitness: ≤ 0.5 for the first, ≤ 0.5 for the second.

A36C U47A G48C U54G C62U and A36U U53G A69U cannot be ordered by yeast fitness: ≤ 0.5 for the first, ≤ 0.5 for the second.

Compared with A36C G56C, A36C G56A is lower in yeast fitness: 0.793 for the first, 0.61 for the second.

Compared with A36U G38A C49G C60G A70G, A36C C49G C61G C62G is lower in yeast fitness: 0.592 for the first, ≤ 0.5 for the second.

A36G A37G A45C G51C U59G and A36U A45U C46U U53C cannot be ordered by yeast fitness: ≤ 0.5 for the first, ≤ 0.5 for the second.

Compared with A36G A45U A65U, U35G A65G is higher in yeast fitness: 0.572 for the first, 0.573 for the second.

Compared with A36G C49U G58C, A36G A42G C55A is lower in yeast fitness: 0.655 for the first, ≤ 0.5 for the second.

Compared with A36C G41C, A36U A40U G44C C60U is lower in yeast fitness: 0.579 for the first, ≤ 0.5 for the second.

First: U35G G68C
Second: A36G C46G G63A
The yeast fitness of the first is lower: 0.619 for the first, 0.652 for the second.

Going from A36G G44A C46U to A36G C66A, the yeast fitness falls from 0.992 to 0.683.

Compared with A36G C66U, A36G C55A G67C is lower in yeast fitness: 0.949 for the first, ≤ 0.5 for the second.

Going from A36G G48A C49G to A36C A45C U54A A57U A65U, the yeast fitness falls from 0.63 to ≤ 0.5.

Compared with A36U G39A A45G, A36C C62U is higher in yeast fitness: ≤ 0.5 for the first, 0.583 for the second.

Compared with A36U G63C, A36G A65U A70C is higher in yeast fitness: ≤ 0.5 for the first, 0.684 for the second.

First: A36U A42C
Second: A36C A45U
The yeast fitness of the first is higher: 0.595 for the first, 0.591 for the second.

First: A36C A40U A70U
Second: A36U A69C
The yeast fitness of the first is lower: ≤ 0.5 for the first, 0.629 for the second.

Compared with A36U A69G, A36U U54C is lower in yeast fitness: 0.617 for the first, 0.559 for the second.

Going from A36U to A36G, the yeast fitness rises from 0.714 to 0.993.

Going from A36C to A36G C55A C66A, the yeast fitness falls from 0.705 to ≤ 0.5.

Compared with A36C U47C, A36U C55U A65C is lower in yeast fitness: 0.674 for the first, ≤ 0.5 for the second.

A36G G38C G52C A57U A69U A70G and A36U G48A C49A G68A cannot be ordered by yeast fitness: ≤ 0.5 for the first, ≤ 0.5 for the second.

A36G U53A C62A and A36C A37C A57C cannot be ordered by yeast fitness: ≤ 0.5 for the first, ≤ 0.5 for the second.

Going from A36C U47A G48C C61U to A36U G50C, the yeast fitness rises from ≤ 0.5 to 0.587.

First: U35G A42U A69C
Second: A36G A65C
The yeast fitness of the first is lower: ≤ 0.5 for the first, 0.9 for the second.

First: A36G A65G
Second: A36G G38C G52C A57U
The yeast fitness of the first is higher: 0.831 for the first, ≤ 0.5 for the second.

U35G C49G G52C C62G A69C and A36U C49U U54C cannot be ordered by yeast fitness: ≤ 0.5 for the first, ≤ 0.5 for the second.

Going from A36G A40C A42G to A36U C49A G52A, the yeast fitness falls from 0.768 to ≤ 0.5.

A36U A40U A65C C66U and A36G C60A C61G A65U cannot be ordered by yeast fitness: ≤ 0.5 for the first, ≤ 0.5 for the second.

First: A37C A42C C46A
Second: U35G A70U
The yeast fitness of the first is higher: 0.948 for the first, 0.674 for the second.

First: A36G C62A G63C
Second: A36C A42C
The yeast fitness of the first is lower: ≤ 0.5 for the first, 0.727 for the second.

A36U A40U A57G and A36G U64A G67C cannot be ordered by yeast fitness: ≤ 0.5 for the first, ≤ 0.5 for the second.

First: A36U G39A A42C G50U G63A
Second: A36G A42G C46G G68C
The yeast fitness of the first is higher: 0.535 for the first, ≤ 0.5 for the second.

First: A37C A43U U47C A69U
Second: U35G A43U
The yeast fitness of the first is lower: 0.688 for the first, 0.707 for the second.

Compared with U35G A43C, A36U G56C A69U is higher in yeast fitness: 0.583 for the first, 0.669 for the second.

Compared with U35G A43G U59A, A36C G39C A65C is lower in yeast fitness: 0.658 for the first, 0.598 for the second.

First: A37C A42U C49A A65U
Second: A36U A37U A45U A65G
The yeast fitness of the first is higher: 0.609 for the first, ≤ 0.5 for the second.

Compared with A36C C49U C55U C62G G68C, A36C C55G is higher in yeast fitness: ≤ 0.5 for the first, 0.556 for the second.

First: A36C C55A
Second: A36U A45C C49G G67A
The yeast fitness of the first is lower: ≤ 0.5 for the first, 0.548 for the second.

A37C A40G G52C U59C A65U C66U and A36G G52A C62G cannot be ordered by yeast fitness: ≤ 0.5 for the first, ≤ 0.5 for the second.

U35G A45C G56C and A36U A45U A57U cannot be ordered by yeast fitness: ≤ 0.5 for the first, ≤ 0.5 for the second.

Compared with A36U U64C, U35G U64C A70G is lower in yeast fitness: 0.581 for the first, ≤ 0.5 for the second.

Compared with A36G G52C, A36G G52A is higher in yeast fitness: 0.674 for the first, 0.744 for the second.

First: A36G G58A
Second: A36G G58C
The yeast fitness of the first is lower: 0.898 for the first, 0.943 for the second.

Going from A36C U54A C61G to A36U A45U C66U, the yeast fitness falls from 0.635 to 0.535.

First: U35G U54A C62U G68A
Second: A36C A40G
The yeast fitness of the first is lower: ≤ 0.5 for the first, 0.566 for the second.

A36G C60U A70U and A36G G48A C49G U59A cannot be ordered by yeast fitness: ≤ 0.5 for the first, ≤ 0.5 for the second.

A36C A40G G48A A65U C66U A69U and A36U G44A A70G cannot be ordered by yeast fitness: ≤ 0.5 for the first, ≤ 0.5 for the second.

First: U35G C46U
Second: A37C A40U G52C A69G
The yeast fitness of the first is higher: 0.628 for the first, ≤ 0.5 for the second.

First: A36U A45G C49A C66U A70G
Second: A36G A43U G48C
The yeast fitness of the first is lower: ≤ 0.5 for the first, 0.556 for the second.

A36U G52A C60A and A36U G52A C60G cannot be ordered by yeast fitness: ≤ 0.5 for the first, ≤ 0.5 for the second.

Going from A36U A45G C66U A70G to U35G A43G C46U, the yeast fitness rises from ≤ 0.5 to 0.702.

First: A36C G68C
Second: A36C C55U U59A
The yeast fitness of the first is higher: 0.591 for the first, ≤ 0.5 for the second.

First: A36C C61U A65U
Second: U35G G58C
The yeast fitness of the first is lower: ≤ 0.5 for the first, 0.653 for the second.

Going from U35G G58A to A36G C60U C61U, the yeast fitness falls from 0.675 to 0.625.

Going from A36G A40C to A36G A40U, the yeast fitness falls from 0.961 to 0.938.

Compared with A36G G41A C60G A65G, A36G A45G C49U is higher in yeast fitness: ≤ 0.5 for the first, 0.578 for the second.

A36U A45U G52C and A36G A42U A57U cannot be ordered by yeast fitness: ≤ 0.5 for the first, ≤ 0.5 for the second.

A36U U59C C62G and A36G U59A A65C A70C cannot be ordered by yeast fitness: ≤ 0.5 for the first, ≤ 0.5 for the second.

Going from A37C A43U A65U to A36U A42U C49U, the yeast fitness falls from 0.651 to 0.576.

Compared with A36U C46G U54C C62A A69C, A36C C61A is higher in yeast fitness: ≤ 0.5 for the first, 0.523 for the second.

Compared with A36G G68A, A36G G41A A43G C60U A70C is lower in yeast fitness: 0.905 for the first, ≤ 0.5 for the second.

First: A36G G50C U64C
Second: A36G G48C
The yeast fitness of the first is higher: 1.18 for the first, 0.905 for the second.

First: A36C A37G G56C
Second: A36G A45G A65U
The yeast fitness of the first is lower: ≤ 0.5 for the first, 0.54 for the second.

Compared with A36C A37U G50C, A36U G38A A40G is lower in yeast fitness: 0.576 for the first, ≤ 0.5 for the second.

Compared with A36C G41A U53C, A36C A37C A65C is lower in yeast fitness: 0.56 for the first, ≤ 0.5 for the second.

First: A36U A42U C49U A69C
Second: A36U C49A A69U
The yeast fitness of the first is lower: ≤ 0.5 for the first, 0.565 for the second.

First: A36G A42G C46G
Second: A36U C61U A65U
The yeast fitness of the first is higher: 0.698 for the first, ≤ 0.5 for the second.

Going from A36G A45G A65U G67U to A36U G67C, the yeast fitness rises from ≤ 0.5 to 0.602.

Compared with A36U G67A, A36C U59A is lower in yeast fitness: 0.63 for the first, 0.569 for the second.

A36U C66A and A36C A45C G48A G52C G68A cannot be ordered by yeast fitness: ≤ 0.5 for the first, ≤ 0.5 for the second.

First: A36G C61G A70C
Second: U35G A40G A57G
The yeast fitness of the first is higher: 0.661 for the first, 0.548 for the second.

First: A37C A43C A65U
Second: A37C
The yeast fitness of the first is lower: 0.537 for the first, 0.913 for the second.

First: A36G A43U
Second: A36G A43G
The yeast fitness of the first is higher: 1.01 for the first, 0.975 for the second.

In the case of A36G G41C, the yeast fitness is reported as 0.955.
